Measurements published in ChEMBL document CHEMBL3808300, “Atropisomer Control in Macrocyclic Factor VIIa Inhibitors” (J Med Chem, 2016).

Legend:
Coagulation factor XI = Coagulation factor XI (Homo sapiens, UniProt P03951); assay: Inhibition of purified human factor 11a after 30 to 60 mins
Procedure, shortened: (§1)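 Purified human enzyme, run at 25 °C. The reported Ki is the average of two experiments. The full protocol follows a previously published method.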

Kallikrein-1 = Kallikrein-1 (Homo sapiens, UniProt P06870); assay: Inhibition of purified human tissue kallikrein 1 using H-D-Val-Leu-Arg-AFC as substrate
Chain of Kallikrein-1 (P06870 whole entry): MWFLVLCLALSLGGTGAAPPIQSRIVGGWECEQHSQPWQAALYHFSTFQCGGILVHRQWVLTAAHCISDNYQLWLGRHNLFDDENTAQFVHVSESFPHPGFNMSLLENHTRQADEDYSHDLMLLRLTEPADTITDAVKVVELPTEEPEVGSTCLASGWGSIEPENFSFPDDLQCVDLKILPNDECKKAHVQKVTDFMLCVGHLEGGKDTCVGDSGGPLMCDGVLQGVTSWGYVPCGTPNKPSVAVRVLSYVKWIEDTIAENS
Procedure, shortened: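 Uses purified human tissue kallikrein 1 at 37 °C. Ki is averaged from two independent experiments. The procedure follows an earlier published protocol.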

Prothrombin = Prothrombin (Homo sapiens, UniProt P00734); assay: Inhibition of purified human thrombin after 30 to 60 mins; procedure, shortened: as §1
[1] = target: Coagulation factor VII/tissue factor (Homo sapiens, UniProt P08709); assay: Inhibition of recombinant human Tissue factor/factor 7a using S2288 as substrate after 30 to 60 mins; type: protein-complex assay
Chain of Coagulation factor VII/tissue factor (P08709 61-212 limits assumed): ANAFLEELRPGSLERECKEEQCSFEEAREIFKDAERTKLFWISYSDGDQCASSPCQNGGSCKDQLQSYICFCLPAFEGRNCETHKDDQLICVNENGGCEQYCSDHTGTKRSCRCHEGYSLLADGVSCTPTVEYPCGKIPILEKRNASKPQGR
Chain of Coagulation factor VII/tissue factor (P08709 213-466 limits assumed): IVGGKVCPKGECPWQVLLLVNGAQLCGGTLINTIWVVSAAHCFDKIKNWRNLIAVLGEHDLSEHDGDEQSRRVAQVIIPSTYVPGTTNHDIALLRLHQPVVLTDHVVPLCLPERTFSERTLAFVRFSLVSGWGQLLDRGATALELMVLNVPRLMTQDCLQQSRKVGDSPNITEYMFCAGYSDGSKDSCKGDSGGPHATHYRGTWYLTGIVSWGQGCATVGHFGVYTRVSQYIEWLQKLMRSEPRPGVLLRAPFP
Chain of Coagulation factor VII/tissue factor (P13726 33-295 partner limits assumed): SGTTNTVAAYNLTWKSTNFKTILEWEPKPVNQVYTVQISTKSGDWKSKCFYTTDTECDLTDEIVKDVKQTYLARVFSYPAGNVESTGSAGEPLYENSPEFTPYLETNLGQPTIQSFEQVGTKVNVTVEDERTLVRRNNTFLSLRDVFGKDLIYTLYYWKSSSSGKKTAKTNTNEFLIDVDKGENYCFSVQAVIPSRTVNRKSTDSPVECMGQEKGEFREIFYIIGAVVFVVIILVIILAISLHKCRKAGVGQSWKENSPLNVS
Procedure, shortened: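 Enzyme is recombinant human TF/FVIIa complex, assayed at 25 °C. Ki is the mean of two experiments, and the method is the published protocol.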

Trypsin = Trypsin (Homo sapiens, UniProt P07477+P07478+P35030); assay: Inhibition of purified human trypsin after 30 to 60 mins; type: protein assay; procedure, shortened: as §1
Coagulation factor X = Coagulation factor X (Homo sapiens, UniProt P00742); assay: Inhibition of purified human factor 10a using S2765 as substrate after 30 to 60 mins; procedure, shortened: as §1
Chain of Coagulation factor X (P00742 41-179 limits assumed): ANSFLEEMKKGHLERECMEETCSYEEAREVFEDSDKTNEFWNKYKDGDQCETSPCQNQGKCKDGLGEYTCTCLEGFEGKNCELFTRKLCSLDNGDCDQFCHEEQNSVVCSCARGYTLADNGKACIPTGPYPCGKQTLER
Chain of Coagulation factor X (P00742 235-488 limits assumed): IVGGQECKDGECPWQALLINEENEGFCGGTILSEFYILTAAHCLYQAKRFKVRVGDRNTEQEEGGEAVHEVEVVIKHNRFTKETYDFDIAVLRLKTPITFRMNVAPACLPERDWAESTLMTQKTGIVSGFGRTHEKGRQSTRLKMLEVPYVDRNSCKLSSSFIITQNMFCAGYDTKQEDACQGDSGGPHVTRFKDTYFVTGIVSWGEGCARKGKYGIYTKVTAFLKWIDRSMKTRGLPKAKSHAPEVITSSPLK

Chain of Coagulation factor XI (P03951 19-387 limits assumed): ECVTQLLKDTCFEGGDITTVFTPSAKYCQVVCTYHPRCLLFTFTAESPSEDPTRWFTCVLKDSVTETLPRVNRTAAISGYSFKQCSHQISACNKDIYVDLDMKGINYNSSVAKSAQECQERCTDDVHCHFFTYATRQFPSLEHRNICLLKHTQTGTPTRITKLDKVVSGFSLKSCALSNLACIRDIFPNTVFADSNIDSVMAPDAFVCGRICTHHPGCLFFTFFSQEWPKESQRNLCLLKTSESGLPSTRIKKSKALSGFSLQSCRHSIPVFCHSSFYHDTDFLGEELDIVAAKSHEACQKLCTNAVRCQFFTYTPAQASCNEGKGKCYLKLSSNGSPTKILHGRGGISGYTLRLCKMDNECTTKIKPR
Chain of Coagulation factor XI (P03951 388-625 limits assumed): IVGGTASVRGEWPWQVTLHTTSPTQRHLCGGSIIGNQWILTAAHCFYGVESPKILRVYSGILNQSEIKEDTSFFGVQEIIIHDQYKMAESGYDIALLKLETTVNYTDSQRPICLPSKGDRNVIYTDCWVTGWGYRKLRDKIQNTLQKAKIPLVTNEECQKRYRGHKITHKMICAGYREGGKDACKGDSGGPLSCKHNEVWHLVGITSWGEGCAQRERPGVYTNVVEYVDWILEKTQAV

Row | Compound | Ki (Coagulation factor XI) [µM] | Ki (Kallikrein-1) [nM] | Ki (Prothrombin) [µM] | Ki [1] [nM] | Ki (Trypsin) [µM] | Ki (Coagulation factor X) [µM]
1 | C[C@@H]1COC(=O)Nc2cccc(c2)CNC(=O)C(Nc2ccc3c(N)nccc3c2)c2ccc1cc2 (stereo partly drawn) | > 11 | 4 | 7.4 | 1450 | > 6.2 | 6.8
2 | C[C@H]1COC(=O)Nc2cccc(c2)CNC(=O)C(Nc2ccc3c(N)nccc3c2)c2ccc1cc2 (stereo partly drawn) | 9.1 | 25 | 4.7 | 140 | > 6.2 | 4.5
3 | CC1COC(=O)Nc2cccc(c2)CNC(=O)C(Nc2ccc3c(N)nccc3c2)c2ccc1cc2 (stereo not drawn) | 10.8 |  | > 13 |  |  | 2.6

Results, then the compound that gave them:

Row | Ki (Coagulation factor XI) [µM] | Ki (Kallikrein-1) [nM] | Ki (Prothrombin) [µM] | Ki [1] [nM] | Ki (Trypsin) [µM] | Ki (Coagulation factor X) [µM] | Compound
4 | 5.7 | 35 | > 13 | 510 | 3.5 | 0.61 | Nc1nccc2cc(NC3C(=O)NCc4cccc(c4)NC(=O)OCCc4ccc3cc4)ccc12 (stereo not drawn)
5 | > 14.2 | 25 | > 11.5 | 1.4 | > 10 | > 13.3 | Cc1cc2ccc1[C@@H](C)COC(=O)Nc1cccc(c1)CNC(=O)[C@@H]2Nc1ccc2c(N)nccc2c1
6 | > 14.2 | 31 | > 11.5 | 4510 | > 10 | > 13.3 | Cc1cc2ccc1[C@@H](C)COC(=O)Nc1cccc(c1)CNC(=O)[C@H]2Nc1ccc2c(N)nccc2c1
